Experiments:
Mus musculus [1] = assay: Antinociceptive activity in Swiss mouse assessed as inhibition of acetic acid-induced writhing response at 50 mg/kg, po dose administered 1 hr before acetic acid challenge measured for 30 mins; format: functional
How it was run: (§1)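 Swiss mice (25–35 g, either sex), fasted overnight, received compound orally in 0.5% methylcellulose or vehicle, with 8–10 per group. Testing started at 100 mg/kg with successive twofold dose reductions. Writhes were counted for 30 min after acetic acid injection. Percent inhibition of the writhing response was calculated versus vehicle controls (Student's t-test).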

Mus musculus [2] = assay: Antinociceptive activity in Swiss mouse assessed as inhibition of acetic acid-induced writhing response at 1.6 mg/kg, po dose administered 1 hr before acetic acid challenge measured for 30 mins; format: functional
Mus musculus [3] = assay: Antinociceptive activity in Swiss mouse assessed as inhibition of acetic acid-induced writhing response at 100 mg/kg, po dose administered 1 hr before acetic acid challenge measured for 30 mins; format: functional; how it was run: as §1
Rattus norvegicus [4] = assay: Acute gastrolesivity in Wistar rat assessed as appearance of gastric lesions at 200 mg/kg, po after 5 hrs; format: toxicity, organism-based, Stomach; parameters: dose 200 mg/kg, route oral; details: in vivo
How it was run: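 Wistar rats (250–300 g, either sex), fasted overnight, given the compound orally at 200 mg kg-1 as a suspension in 0.5% methylcellulose by gavage (1 mL/100 g); 8 rats per compound. Stomachs were fixed in 2% formalin, opened along the greater curvature, and examined under a stereomicroscope by a blinded observer. The result is the number of rats with gastric damage over the number treated.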

Rattus norvegicus [5] = assay: Antiinflammatory activity against carrageenan-induced paw edema in Wistar rat at 100 mg/kg, po dose administered 1 hr before carrageenan challenge assessed after 3 hrs; format: functional
How it was run: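 Wistar rats (250–300 g, either sex), fasted overnight, dosed by oral gavage with the compound suspended in 0.5% methylcellulose. Controls received vehicle alone, with 8–10 animals per group. Dosing started at 100 mg/kg and was halved stepwise. Carrageenan (1%, 0.1 mL) was injected subplantar 1 h post-dose. Paw volume was measured by plethysmometer immediately and at 3 h, and % inhibition of swelling was calculated versus controls (Student's t-test).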

Mus musculus [6] = assay: Antinociceptive activity in Swiss mouse assessed as inhibition of acetic acid-induced writhing response at 3.12 mg/kg, po dose administered 1 hr before acetic acid challenge measured for 30 mins; format: functional
Mus musculus [7] = assay: Sedative activity in Swiss mouse assessed as inhibition on spontaneous locomotor activity at 12.5 mg/kg, po dose measured for every 5 mins during 60 to 90 mins; format: ADME, organism-based; parameters: dose 12.5 mg/kg, route oral
How it was run: (§2)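 Fasted Swiss mice (25–35 g, either sex) were given compound orally in 0.5% methylcellulose or vehicle. Each mouse was placed alone in a photobeam-type activity cage, with counts recorded every 5 min for 90 min. Pulses from the final 30 min were scored, with testing run 9:00–13:00. Percent inhibition was calculated versus controls (Student's t-test).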

Mus musculus [8] = assay: Sedative activity in Swiss mouse assessed as inhibition on spontaneous locomotor activity at 25 mg/kg, po measured for every 5 mins during 60 to 90 mins; format: functional, organism-based; parameters: dose 25 mg/kg, route oral; how it was run: as §2
Mus musculus [9] = assay: Antinociceptive activity in Swiss mouse assessed as inhibition of acetic acid-induced writhing response at 0.8 mg/kg, po dose administered 1 hr before acetic acid challenge measured for 30 mins; format: functional
Mus musculus [10] = assay: Antinociceptive activity in Swiss mouse assessed as inhibition of acetic acid-induced writhing response at 200 mg/kg, po dose administered 1 hr before acetic acid challenge measured for 30 mins; format: functional
Rattus norvegicus [11] = assay: Antiinflammatory activity against carrageenan-induced paw edema in Wistar rat at 200 mg/kg, po dose administered 1 hr before carrageenan challenge assessed after 3 hrs; format: functional
Mus musculus [12] = assay: Antinociceptive activity in Swiss mouse assessed as inhibition of acetic acid-induced writhing response at 25 mg/kg, po dose administered 1 hr before acetic acid challenge measured for 30 mins; format: functional; how it was run: as §1
Mus musculus [13] = assay: Sedative activity in Swiss mouse assessed as inhibition on spontaneous locomotor activity at 6.25 mg/kg, po measured for every 5 mins during 60 to 90 mins; format: ADME, organism-based; parameters: dose 6.25 mg/kg, route oral; how it was run: as §2
Mus musculus [14] = assay: Antinociceptive activity in Swiss mouse assessed as inhibition of acetic acid-induced writhing response at 12.5 mg/kg, po dose administered 1 hr before acetic acid challenge measured for 30 mins; format: functional; how it was run: as §1
Mus musculus [15] = assay: Sedative activity in Swiss mouse assessed as inhibition of spontaneous locomotor activity at 100 mg/kg, po dose measured for every 5 mins during 60 to 90 mins; format: organism-based; parameters: dose 100 mg/kg, route oral; how it was run: as §2
Mus musculus [16] = assay: Antinociceptive activity in Swiss mouse assessed as inhibition of acetic acid-induced writhing response at 6.25 mg/kg, po dose administered 1 hr before acetic acid challenge measured for 30 mins; format: functional; how it was run: as §1
Mus musculus [17] = species: Mus musculus; assay: animal or person; details: Swiss, po, read-out: INH
Rattus norvegicus [18] = assay: Antiinflammatory activity against carrageenan-induced paw edema in Wistar rat at 10 mg/kg, po dose administered 1 hr before carrageenan challenge assessed after 3 hrs; format: functional

## CCN(CC)C(=O)c1c(N2CCN(C)CC2)c2cccnc2n2c(C(C)C)nnc12
Mus musculus [1]
  inhibition in vivo at 50 mg/kg: 85%
Mus musculus [2]
  inhibition in vivo at 1.6 mg/kg: 39%
Mus musculus [3]
  inhibition in vivo at 100 mg/kg: 88%
Rattus norvegicus [4]
  Activity: Non-toxic
Rattus norvegicus [5]
  inhibition in vivo at 100 mg/kg: 23%
Mus musculus [6]
  inhibition in vivo at 3.12 mg/kg: 85%
Mus musculus [7]
  inhibition at 12.5 mg/kg: 74%
Mus musculus [8]
  inhibition at 25 mg/kg: 99%
Mus musculus [9]
  inhibition in vivo at 0.8 mg/kg: 3%
Mus musculus [10]
  inhibition in vivo at 200 mg/kg: 86%
Rattus norvegicus [11]
  inhibition in vivo at 200 mg/kg: 34%
Mus musculus [12]
  inhibition in vivo at 25 mg/kg: 90%
Mus musculus [13]
  inhibition at 6.25 mg/kg: 19%
Mus musculus [14]
  inhibition in vivo at 12.5 mg/kg: 92%
Mus musculus [15]
  inhibition at 100 mg/kg: 94%
Mus musculus [16]
  inhibition in vivo at 6.25 mg/kg: 83%

## COc1ccc2c(c1)c(CC(=O)O)c(C)n2C(=O)c1ccc(Cl)cc1 [INDOMETHACIN]
Mus musculus [17]
  inhibition in vivo at 10 mg/kg: 84%
Rattus norvegicus [18]
  inhibition in vivo at 10 mg/kg: 51%
